# Experimental data as given in ChEMBL document CHEMBL4665734, “Optimization of globomycin analogs as novel gram-negative antibiotics” (Bioorg Med Chem Lett, 2020).
# The source made the active and inactive calls. No cut-off for these calls is given here. Starred links: 1 amine or outer side, 2 acyl side, 3 side chain; linkers in the order of their positions; H or OH if unused. Non-standard residues stand in square brackets, D forms with d. Residues, ends and D or L forms follow the SMILES beside them. *: point of attachment. X1 = CCCCCC[C@@H](OC[C@@H](C)N[*:1])[C@@H](C)C(=O)[*:2]; Gly(cHept) = N[C@H](C(=O)O)C1CCCCCC1; NMeNva = CCC[C@H](NC)C(=O)O; X2 = NC[C@H]1C[C@H](*)C1; Dap = NC[C@H](N)C(=O)O
# Legend:
# Enterobacter cloacae = test: Inhibition of LspA in Enterobacter cloacae assessed as inhibition of bacterial growth
# [1] = Unbound drug concentration in plasma of iv dosed mouse infected with Escherichia coli 25922; type: ADME, organism-based; settings: in vivo
# Outline: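 Same infected neutropenic mouse thigh model (E. coli 25922, 20 hour IV infusion). Unbound concentration was derived from the average blood concentration and the free fraction in mouse plasma.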
# Jurkat = test: Cytotoxicity against human Jurkat cells; type: cell-based
# Outline: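 Jurkat cell growth assay. Result reported as antiproliferative EC50.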
# [2] = Drug concentration in blood of iv dosed mouse infected with Escherichia coli 25922 infused for 20 hrs; type: ADME, organism-based; settings: read-out: Ct
# Outline: (§1)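 Neutropenic mouse thigh model infected with E. coli 25922. Compound given by IV infusion over 20 hour. Average blood concentration was measured during the infusion, and thigh CFU was compared with vehicle-treated animals.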
# [3] = Stability of the compound in mouse plasma assessed as parent compound remaining after 24 hrs; type: ADME, cell-free; settings: read-out: Stabilty
# Outline: (§2)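 Test compound incubated for 24 hour in human, rat or mouse plasma. Stability is reported as the percentage of parent compound remaining.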
# [4] = Clearance in mouse liver microsomes; type: ADME, Microsome
# Outline: (§3)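 Intrinsic clearance in rat or mouse liver microsomes, expressed in mL/min/kg.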
# [5] = Lipophilicity, logD of the compound at pH 7.4; settings: buffer, pH 7.4, logD
# [6] = Stability of the compound in human plasma assessed as parent compound remaining after 24 hrs; type: ADME, cell-free; settings: read-out: Stabilty; outline: as §2
# [7] = Growth inhibition of Staphylococcus aureus USA300
# Klebsiella pneumoniae = test: Inhibition of LspA in Klebsiella pneumoniae assessed as inhibition of bacterial growth
# Escherichia coli [8] = test: Inhibition of LspA in Escherichia coli CFT073imp4213 harboring outer membrane-permeable mutant assessed as inhibition of bacterial growth
# Outline: (§4)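 Read-out is the minimum inhibitory concentration, reported in µM.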
# [9] = Protein binding in mouse plasma; type: ADME, cell-free; settings: read-out: PPB (converted)
# [10] = Clearance in iv dosed mouse; type: ADME, organism-based; settings: in vivo
# [11] = Half life in iv dosed mouse; type: ADME, organism-based; settings: in vivo
# [12] = Stability of the compound in rat plasma assessed as parent compound remaining after 24 hrs; type: ADME, cell-free; settings: read-out: Stabilty; outline: as §2
# [13] = tested on: Escherichia coli ATCC 25922; test: Inhibition of LspA in wild type Escherichia coli 25922 assessed as inhibition of bacterial growth; outline: as §4
# Acinetobacter baumannii = test: Inhibition of LspA in Acinetobacter baumannii assessed as inhibition of bacterial growth
# Escherichia coli [14] = test: In vivo inhibition of LspA in Escherichia coli 25922 infected in iv infused mouse neutropenic thigh infection model assessed as reduction in CFU infused for 20 hrs; type: functional, organism-based; settings: ATCC 25922; outline: as §1
# [15] = Protein binding in rat plasma; type: ADME, cell-free; settings: read-out: PPB (converted)
# Escherichia coli CFT073 = test: Inhibition of LspA in wild type Escherichia coli CFT073 assessed as inhibition of bacterial growth; outline: as §4
# Pseudomonas aeruginosa = test: Inhibition of LspA in Pseudomonas aeruginosa assessed as inhibition of bacterial growth
# [16] = Protein binding in plasma of iv dosed mouse infected with Escherichia coli 25922 assessed as free fraction; type: ADME, organism-based
# [17] = Clearance in rat liver microsomes; type: ADME, Microsome; outline: as §3
compound,measurement,setting,value
CCCCCC[C@H]1OC[C@@H](C)NC(=O)[C@H](CO[C@H]2C[C@H](CN)C2)NC(=O)[C@H](CN)NC(=O)[C@H](C2CCCCCC2)NC(=O)[C@H](CCC)N(C)C(=O)[C@@H]1C (cyclo([Dap]S(X2)[X1][NMeNva][Gly(cHept)])),MIC,Enterobacter cloacae,6.3 µM
same,Cp(f),[1],0.3 µM
same,EC50,Jurkat,> 100 µM
same,concentration at 20 h,[2],27 µM
same,remaining at 24 h,[3],101%
same,CLhep predicted,[4],43 mL/min/kg
same,logD,[5],1.6
same,remaining at 24 h,[6],98%
same,MIC,[7],50 µM
same,MIC,Klebsiella pneumoniae,18 µM
same,MIC,Escherichia coli [8],0.048 µM
same,fraction unbound,[9],0.011
same,clearance,[10],2.9 mL/min/kg
same,half-life,[11],4 h
same,remaining at 24 h,[12],96%
same,MIC,[13],3.1 µM
same,MIC,Acinetobacter baumannii,18 µM
same,Activity,Escherichia coli [14],inactive
same,fraction unbound,[15],0.033
same,MIC,Escherichia coli CFT073,3.1 µM
same,MIC,Pseudomonas aeruginosa,100 µM
same,fraction unbound,[16],0.011
same,CLhep predicted,[17],20 mL/min/kg
